Laboratory results as given in ChEMBL document CHEMBL3124867, “Hepatitis C replication inhibitors that target the viral NS4B protein” (J Med Chem, 2014).

What was measured:
Hepatitis C virus [1] = assay: Antiviral activity against Hepatitis C virus genotype 1b infected in human HuH7 cells after 48 hrs by luciferase reporter gene assay; format: functional, organism-based, Hepacivirus hominis; conditions: Huh-7, 48 h
Hepatitis C virus [2] = assay: Antiviral activity against Hepatitis C virus genotype 1a infected in human HuH7 cells after 48 hrs by luciferase reporter gene assay; format: functional, organism-based, Hepacivirus hominis; conditions: subtype 1a, Huh-7, 48 h
[3] = Displacement of [3H]-3-(1-(3-chloro-6-isopropyl-8-(trifluoromethyl)imidazo[1,2-a]pyridine-2-carbonyl)piperidin-4-yl)oxazolidin-2-one from HCV genotype 1b C-terminal His-tagged NS4B (1 to 261 aa) expressed in baculovirus infected SF9 cells after overnight incubation; set-up: species or system Hepatitis C virus subtype 1b
Hepatitis C virus [4] = assay: Antiviral activity against Hepatitis C virus genotype 1b expressing NS4B H94N mutant infected in human HuH7 cells after 48 hrs by luciferase reporter gene assay; format: functional, organism-based, Hepacivirus hominis; conditions: Huh-7, 48 h
Hepatitis C virus [5] = assay: Antiviral activity against Hepatitis C virus genotype 1b expressing NS4B V105M mutant infected in human HuH7 cells after 48 hrs by luciferase reporter gene assay; format: functional, organism-based, Hepacivirus hominis; conditions: Huh-7, 48 h
[6] = Lipophilicity, log D of the compound by chromatographic analysis; format: physicochemical
Method in brief: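 Lipophilicity was measured chromatographically and reported as ChromLogD; ≥6 replicates.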

Huh-7 = assay: Cytotoxicity against human HuH7 cells at 50 uM after 2 days by Cell Titer Glo assay; format: cell-based; conditions: huh-7, 48 h
Method in brief: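 Huh7 cells were exposed to compound at 50 μM for 2 days and scored for cellular toxicity.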

Rattus norvegicus = assay: Prodrug conversion in CD rat assessed as 4-(3-chloro-6-cyclopropyl-8-(trifluoromethyl)imidazo[1,2-a]pyridine-2-carbonyl)-1-((trans)-4-hydroxycyclohexyl)piperazin-2-one level at 300 mg/kg, po; format: ADME, organism-based; set-up: dose 300 mg/kg, route oral; conditions: in vivo
Method in brief: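 CD rats were given a single oral dose of 300 mg/kg of parent suspension or of prodrug. Plasma was assayed for the parent drug and for uncleaved prodrug.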

| SMILES | EC50 (Hepatitis C virus [1]) | EC50 (Hepatitis C virus [2]) | IC50 [3] | EC50 (Hepatitis C virus [4]) | EC50 (Hepatitis C virus [5]) | chromatographic logD [6] | Activity (Huh-7) | Stability (Rattus norvegicus) |
| --- | --- | --- | --- | --- | --- | --- | --- | --- |
| O=C(c1nc2c(C(F)(F)F)cc(C3CC3)cn2c1Cl)N1CCN(C(=O)[C@H]2C[C@H](O)C2)CC1 | 19 nM | 6.3 nM | 100 nM | 720 nM | > 1000 nM | – | – | – |
| O=C(c1nn2c(C(F)(F)F)cc(C3CC3)cc2c1Cl)N1CCN([C@@H]2C[C@H]3C[C@H]3[C@H]2O)C(=O)C1 | 2.3 nM | 4 nM | 23 nM | 38 nM | 65 nM | – | – | – |
| Cn1c(C(=O)N2CCN([C@H]3CC[C@H](O)CC3)C(=O)C2)nc2c(C(F)(F)F)cc(C3CC3)cc21 | 3 nM | 0.5 nM | 24 nM | 150 nM | 230 nM | 4.3 | Non-toxic | – |
| O=C(c1nn2c(C(F)(F)F)cc(C3CC3)cc2c1Cl)N1CCN([C@H]2C[C@H]3C[C@H]3[C@H]2O)C(=O)C1 | 30 nM | 120 nM | 16 nM | > 1000 nM | > 1000 nM | – | – | – |
| CCC(=O)O[C@H]1CC[C@H](N2CCN(C(=O)c3nc4c(C(F)(F)F)cc(C5CC5)cn4c3Cl)CC2=O)CC1 | – | – | – | – | – | – | – | Stable |
| O=C(c1nn2c(C(F)(F)F)cc(C3CC3)cc2c1Cl)N1CCN(C(=O)[C@H]2C[C@H](O)C2)CC1 | 8.3 nM | 2 nM | < 40 nM | 330 nM | > 1000 nM | – | – | – |
| O=C(c1nn2c(C(F)(F)F)cc(C3CC3)cc2c1Cl)N1CCC(N2CCOC2=O)CC1 | 5 nM | 2 nM | 37 nM | 94 nM | 370 nM | – | – | – |
| O=C(c1oc2c(C(F)(F)F)cc(C3CC3)cc2c1Cl)N1CCN([C@H]2CC[C@H](O)CC2)C(=O)C1 | 0.8 nM | 0.09 nM | 4 nM | 22 nM | 110 nM | 5.1 | Non-toxic | – |
| O=C(c1nn2c(C(F)(F)F)cc(C3CC3)cc2c1Cl)N1CCN([C@@H]2C[C@@H]3C[C@@H]3[C@@H]2O)C(=O)C1 | 19 nM | 95 nM | 23 nM | > 1000 nM | > 1000 nM | – | – | – |
| O=C(c1nn2c(C(F)(F)F)cc(C3CC3)cc2c1Cl)N1CCN([C@H]2C[C@@H]3C[C@@H]3[C@H]2O)C(=O)C1 | 14 nM | 41 nM | 18 nM | > 1000 nM | > 1000 nM | – | – | – |
| CN(C)CC(=O)O[C@H]1CC[C@H](N2CCN(C(=O)c3nc4c(C(F)(F)F)cc(C5CC5)cn4c3Cl)CC2=O)CC1 | – | – | – | – | – | – | – | Stable |
| O=C(O)COCC(=O)O[C@H]1CC[C@H](N2CCN(C(=O)c3nc4c(C(F)(F)F)cc(C5CC5)cn4c3Cl)CC2=O)CC1 | – | – | – | – | – | – | – | Stable |
| O=C(c1nn2c(C(F)(F)F)cc(C3CC3)cc2c1Cl)N1CCN([C@@H]2C[C@H]3C[C@H]3[C@@H]2O)C(=O)C1 | 4.9 nM | 7.9 nM | 18 nM | 64 nM | 400 nM | – | – | – |
| O=C(c1nc2c(C(F)(F)F)cc(C3CC3)cn2c1Cl)N1CCC(N2CCOC2=O)CC1 | 12 nM | 8.3 nM | 76 nM | 370 nM | > 1000 nM | – | – | – |
| O=C(c1nc2c(C(F)(F)F)cc(C3CC3)cn2c1Cl)N1CCN([C@@H]2C[C@H]3C[C@H]3C2)C(=O)C1 | 1 nM | 1.4 nM | 58 nM | 20 nM | 59 nM | – | – | – |
| O=C(CO)O[C@H]1CC[C@H](N2CCN(C(=O)c3nc4c(C(F)(F)F)cc(C5CC5)cn4c3Cl)CC2=O)CC1 | – | – | – | – | – | – | – | Stable |
| O=C(c1nn2c(C(F)(F)F)cc(C3CC3)cc2c1Cl)N1CCC2(OCC3(CC3)CO2)C(O)C1 (racemic) | 1.9 nM | 4 nM | 10 nM | 39 nM | 250 nM | – | – | – |
| O=C(c1nc2c(C(F)(F)F)cc(C3CC3)cn2c1Cl)N1CCC2(OCC3(CC3)CO2)C(O)C1 (racemic) | 4.3 nM | 14 nM | 28 nM | 230 nM | 770 nM | – | – | – |
